# In ChEMBL document CHEMBL1125117, “Substituted 1,3-dihydro-2H-pyrrolo[2,3-b]pyridin-2-ones as potential antiinflammatory agents” (1990):
# How the values were obtained:
# Rattus norvegicus [1] = assay: In vivo inhibitory activity against cells in reverse passive Arthus reaction (RPAR) assay at dose 25 mg/kg in the pleural cavity of rats.; type: functional
# How it was run: (§1)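 Male rats, five per group, dosed orally 1 h before iv BSA antigen (5 mg). Rabbit anti-BSA IgG (0.5 mg) given intrapleurally 30 min later. At 4 h, pleural exudate volume was measured and neutrophils counted (Coulter) after saline-EDTA lavage. Reported as % reduction in cells and fluid relative to control.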
# Rattus norvegicus [2] = assay: In vivo inhibitory activity against fluid in reverse passive Arthus reaction (RPAR) assay at dose 25 mg/kg in the pleural cavity of rats.; type: functional; how it was run: as §1
# Rattus norvegicus [3] = assay: In vivo effect on prostaglandin and leukotriene mediated production in rat pleural cavity was assessed by the inhibition of TXB2 in 5-lipoxygenase/ cyclooxygenase at dose 20 mg/kg; type: functional
# How it was run: (§2)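 Rat reversed passive Arthus pleurisy, oral dosing 1 h before challenge. BSA given iv (5 mg), then rabbit anti-BSA IgG intrapleurally 30 min later. At 4 h, exudate was collected into indomethacin/NDGA and its volume recorded. Neutrophils were counted by Coulter counter. TXB2 and LTE4 in ethanol-extracted supernatant were measured by RIA with tritiated recovery spikes. Reported as % inhibition versus control.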
# Rattus norvegicus [4] = assay: In vivo effect on prostaglandin and leukotriene mediated production in rat pleural cavity was assessed by the inhibition of cell influx in 5-lipoxygenase/ cyclooxygenase at dose 20 mg/kg; type: functional; how it was run: as §2
# Rattus norvegicus [5] = assay: In vivo effect on prostaglandin and leukotriene mediated production in rat pleural cavity was assessed by the inhibition of fluid volume in 5-lipoxygenase/ cyclooxygenase at dose 20 mg/kg; type: functional; how it was run: as §2
# Rattus norvegicus [6] = assay: In vivo antiinflammatory activity against edema formation in the noninjected(secondary) paw of the rat (before edema stimulation) at dose 25 mg/kg; type: functional
# How it was run: (§3)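 Adjuvant arthritis in rats, prophylactic regimen. Oral dosing began 1 h before challenge and continued for 21 consecutive days. Heat-killed M. tuberculosis in paraffin oil (6 mg/mL), 0.1 mL injected into the left hind paw, with methylcellulose-treated controls. Both hind paw volumes measured by plethysmograph on day 21. Reported as % change relative to control.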
# Rattus norvegicus [7] = assay: In vivo antiinflammatory activity against edema formation in the injected(primary) paw of the rat(before edema stimulation) at dose 25 mg/kg; type: functional; how it was run: as §3
# [8] = molecular target: T1, Polyunsaturated fatty acid 5-lipoxygenase (Homo sapiens) (UniProt P09917); assay: In vitro inhibitory activity against 5-lipoxygenase in human polymorphonuclear (PMN) cells; conditions: concentration not given here
# T1 sequence (whole entry): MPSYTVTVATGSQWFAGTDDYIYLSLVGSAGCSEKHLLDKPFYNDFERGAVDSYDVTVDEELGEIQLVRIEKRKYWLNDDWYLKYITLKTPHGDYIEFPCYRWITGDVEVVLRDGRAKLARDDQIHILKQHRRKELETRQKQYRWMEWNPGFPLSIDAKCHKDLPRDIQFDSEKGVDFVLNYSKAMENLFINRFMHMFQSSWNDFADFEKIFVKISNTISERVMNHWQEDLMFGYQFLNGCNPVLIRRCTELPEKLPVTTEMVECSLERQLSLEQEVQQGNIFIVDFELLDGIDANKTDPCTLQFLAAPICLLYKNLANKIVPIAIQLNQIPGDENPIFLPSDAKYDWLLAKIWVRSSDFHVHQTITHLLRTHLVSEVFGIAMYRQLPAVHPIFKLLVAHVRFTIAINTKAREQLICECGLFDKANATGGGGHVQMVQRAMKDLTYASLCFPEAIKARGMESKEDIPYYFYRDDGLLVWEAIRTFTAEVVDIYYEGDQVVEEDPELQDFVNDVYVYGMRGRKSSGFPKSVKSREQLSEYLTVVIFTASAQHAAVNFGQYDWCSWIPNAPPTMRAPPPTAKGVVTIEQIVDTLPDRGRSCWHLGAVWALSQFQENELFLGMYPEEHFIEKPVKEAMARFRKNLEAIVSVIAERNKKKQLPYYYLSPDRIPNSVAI
# How it was run: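 Human PMN neutrophils (2×10^7 cells/mL) in HEPES buffer with 1 mM CaCl2, preincubated 4 min with test compound in DMSO vehicle. Then stimulated with [14C]arachidonic acid plus calcium ionophore A23187 for 5 min and stopped with methanol. 5-HETE was quantitated by HPLC. Reported as % inhibition versus vehicle, tested at 15 μM.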
# [9] = molecular target: Cyclooxygenase (Homo sapiens) (UniProt P35354+P23219); assay: In vitro inhibitory activity against Prostaglandin G/H synthase in human platelets; design: concentration or dose not given beside the values; conditions: concentration not given here
# How it was run: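 Human platelets (2×10^5/mL) in HEPES buffer with 0.5 mM EGTA and 1.5 mM CaCl2, incubated 4 min with compound in DMSO vehicle. Then given [14C]arachidonic acid and A23187 ionophore for 5 min and stopped with methanol. HHT was measured by reverse-phase HPLC. Reported as % inhibition of HHT versus vehicle, at 15 μM.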
# Rattus norvegicus [10] = assay: In vivo effect on prostaglandin and leukotriene mediated production in rat pleural cavity was assessed by the inhibition of LTE4 in 5-lipoxygenase/ cyclooxygenase at dose 20 mg/kg
# Rattus norvegicus [11] = assay: In vivo effect on prostaglandin and leukotriene mediated production in rat pleural cavity was assessed by the inhibition of TXB2 in 5-lipoxygenase/ cyclooxygenase at dose 40 mg/kg; type: functional; how it was run: as §2
# Rattus norvegicus [12] = assay: In vivo effect on prostaglandin and leukotriene mediated production in rat pleural cavity was assessed by the inhibition of cell influx in 5-lipoxygenase/ cyclooxygenase at dose 40 mg/kg; type: functional; how it was run: as §2
# Rattus norvegicus [13] = assay: In vivo effect on prostaglandin and leukotriene mediated production in rat pleural cavity was assessed by the inhibition of fluid volume in 5-lipoxygenase/ cyclooxygenase at dose 40 mg/kg; type: functional; how it was run: as §2
# Rattus norvegicus [14] = assay: In vivo effect on prostaglandin and leukotriene mediated production in rat pleural cavity was assessed by the inhibition of LTE4 in 5-lipoxygenase/ cyclooxygenase at dose 40 mg/kg
smiles,measurement,setting,value
CC1(C)C(=O)N(c2ccc(F)cc2)c2ncccc21,ED50,Rattus norvegicus [1],4.5 mg/kg
same,ED50,Rattus norvegicus [2],29.5 mg/kg
same,inhibition in vivo at 20 mg/kg,Rattus norvegicus [3],53%
same,inhibition in vivo at 20 mg/kg,Rattus norvegicus [4],70%
same,inhibition in vivo at 20 mg/kg,Rattus norvegicus [5],43%
same,inhibition in vivo at 25 mg/kg,Rattus norvegicus [6],48%
same,inhibition in vivo at 25 mg/kg,Rattus norvegicus [7],0%
same,inhibition,[8],2%
same,inhibition,[9],0%
same,LTE4 inhibition,Rattus norvegicus [10],36%
CC1(C)C(=O)N(c2ccccc2)c2ncccc21,ED50,Rattus norvegicus [1],21.9 mg/kg
same,ED50,Rattus norvegicus [2],35.1 mg/kg
same,inhibition in vivo at 40 mg/kg,Rattus norvegicus [11],54%
same,inhibition in vivo at 40 mg/kg,Rattus norvegicus [12],70%
same,inhibition in vivo at 40 mg/kg,Rattus norvegicus [13],60%
same,inhibition in vivo at 25 mg/kg,Rattus norvegicus [6],24%
same,inhibition in vivo at 25 mg/kg,Rattus norvegicus [7],0%
same,inhibition,[8],0%
same,inhibition,[9],0%
same,LTE4 inhibition,Rattus norvegicus [14],54%
